Laboratory results from PMC8033778 (ACS Pharmacology & Translational Science, 2021).

Experiment: In vivo stability of 18F-labeled Tz-derivatives
Details: naïve mice, plasma 30 min p.i., radio-TLC, n = 4
Procedure, shortened: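 Naïve mice received the 18F-labeled tetrazine. Blood was collected after 30 min and plasma analysed by radio-TLC. Stability is expressed as the fraction (%) of radioactivity corresponding to intact compound (n = 4).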

## Cc1nnc(-c2ccc(OCc3cn(CC[18F])nn3)cc2)nn1 [[^18F]5, 3-(4-((1-(2-[18F]Fluoroethyl)-1H-1,2,3-triazol-4-yl)methoxy)phenyl)-6-methyl-1,2,4,5-tetrazine]
  in vivo stability (% intact [18F]Tz after 30 min): 26%
